Measurements as given in publication PMC3357394 (Organic & biomolecular chemistry, 2011).

Experiments:
[1] = target: T1, recombinant CD38 (Homo sapiens, UniProt P28907); assay: Inhibition of the NADase; assay type: biochemical; settings: for inhibitory activity against CD38 NADase (in words): recombinant CD38
T1 sequence (P28907 45-300): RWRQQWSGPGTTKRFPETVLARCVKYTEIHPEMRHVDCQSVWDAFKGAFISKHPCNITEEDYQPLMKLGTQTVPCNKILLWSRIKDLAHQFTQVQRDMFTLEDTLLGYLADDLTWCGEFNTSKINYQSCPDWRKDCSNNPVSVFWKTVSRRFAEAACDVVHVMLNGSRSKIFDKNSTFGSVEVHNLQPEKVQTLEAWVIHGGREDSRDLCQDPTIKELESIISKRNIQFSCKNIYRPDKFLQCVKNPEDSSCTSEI

[2] = tested on: phenylephrine-induced contraction in rat aortic ring preparations with intact endothelium; settings: Phe (1 μM)-contracted endothelium-intact rat aortic rings, 30-300 μM
Outline: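 Endothelium-intact 3 mm thoracic aortic rings from male Sprague-Dawley rats (250–300 g) were held isometrically at 15 mN in Krebs solution (37°, 95% O2-5% CO2, pH≈7.4) and checked with 0.3 μM Phe then 1 μM ACh. After 60 min equilibration, rings were precontracted with 1 μM Phe and given cumulative water-dissolved test compound (30–300 μM). pD2 came from nonlinear fits of individual curves; mean±SEM, 3–5 rats/group.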

[3] = tested on: PC12 cells; settings: cited from earlier work
[4] = target: NAD+ glycohydrolase activity of CD38; settings: competitive inhibitor of NAD+ glycohydrolase activity of CD38; cited from earlier work
[5] = target: CD38; settings: inhibitors of CD38; cited from earlier work

| Compound | IC50 [1] | inhibitory activity against CD38 NADase (in words) [1] | also measured |
| --- | --- | --- | --- |
| NC(=O)c1ccc[n+](COCCOc2ccc([N+](=O)[O-])cc2)c1.[Cl-] [Compound 5, 1-{[2-(4-nitro-phenoxy)ethoxy]methyl}-3-(aminocarbonyl)-pyridinium chloride] | 5.65 mM | weak inhibitory activities | – |
| NC(=O)c1ccc[n+](COCCCCOC[n+]2cccc(C(N)=O)c2)c1.[Cl-].[Cl-] [Compound 9, 1,4-dimethoxy-butylene-bis-N,N′-3-(aminocarbonyl)-pyridinium dichloride] | – | – | vascular relaxing effect (in words) [2]: no such vascular relaxing effect |
| NC(=O)c1ccc2c(ccc[n+]2COCCOc2ccc(Oc3ccccc3)cc2)c1.[Cl-] [Compound 13, 1-{[2-(4-phenoxy-phenoxy)ethoxy]methyl}-6-(aminocarbonyl)-quinolinium chloride] | 2.12 mM | weak inhibitory activities | – |
| NC(=O)c1ccc[n+](COCCOc2cccc3cccnc23)c1.[Cl-] [Compound 7, 1-{[2-(8′-quinolyloxy)ethoxy]methyl}-3-(aminocarbonyl)-pyridinium chloride] | – | weak inhibitory activities | inhibition of acetylcholine (Ach)-induced Ca2+ increase (in words) [3]: significantly inhibited |
| NC(=O)c1ccc[n+]([C@@H]2C[C@H](COP(=O)([O-])OP(=O)(O)OC[C@H]3O[C@@H](n4cnc5c(N)ncnc54)[C@H](O)[C@@H]3O)[C@@H](O)[C@H]2O)c1 [carba-NAD^+, dinucleotide carbanicotinamide adenine dinucleotide] | – | – | IC50 [4]: ~0.1 mM |
| NC(=O)c1c[n+](COCCOc2ccc(Oc3ccccc3)cc2)ccc1N.[Cl-] [Compound 14, 1-{[2-(4-phenoxy-phenoxy)ethoxy]methyl}-3-(aminocarbonyl)-4-amino-pyridiniu m chloride] | 4.8 mM | weak inhibitory activities | – |
| NC(=O)c1ccc[n+](COC/C=C/COc2cccc3cccnc23)c1.[Cl-] [Compound 12, (E)-1-{[4-(8′-quinolyloxy)but-2-enyloxy]methyl}-3-(aminocarbonyl)-pyridinium chloride] | – | weak inhibitory activities | – |
| COc1ccc(OCCOC[n+]2cccc(C(N)=O)c2)cc1.[Cl-] [Compound 3, 1-{[2-(4-methoxy-phenoxy)ethoxy]methyl}-3-(aminocarbonyl)-pyridinium chloride] | 11.4 mM | weak inhibitory activities | – |
| NC(=O)c1ccc[n+](COCCOc2cccc(C(F)(F)F)c2)c1.[Cl-] [Compound 6, 1-{[2-(3-trifluoromethyl-phenoxy)ethoxy]methyl}-3-(aminocarbonyl)-pyridinium chloride] | – | no affinity for CD38 | – |
| NC(=O)c1ccc[n+](COCCOc2ccc(Oc3ccccc3)cc2)c1.[Cl-] [Compound 4, 1-{[2-(4-phenoxy-phenoxy)ethoxy]methyl}-3-(aminocarbonyl)-pyridinium chloride] | 3.42 mM | weak inhibitory activities | vascular relaxing effect (in words) [2]: concentration-dependent relaxation |
| NC(=O)c1ccc[n+]([C@@H]2O[C@H](COP(=O)(O)O)C(O)C2F)c1 (stereo partly drawn) [ara-F NMN] | – | – | Ki [5]: nano-molar range |
